Here are results for six compounds from ChEMBL document CHEMBL4610031, “Design, synthesis and biological evaluation of Proteolysis Targeting Chimeras (PROTACs) as a BTK degraders with improved pharmacokinetic properties” (Bioorg Med Chem Lett, 2020).

For data set [1], the target named is T1, von Hippel-Lindau disease tumor suppressor/Tyrosine-protein kinase BTK (Homo sapiens, UniProt Q06187+P40337). Kind of data set: Protac activity at VHL/BTK in human NAMALWA cells assessed as induction of BTK protein degradation incubated for 24 hrs by immunoblotting method. The conditions noted are these: namalva. It counts as cell-based. Put shortly:
(§1)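 NAMALWA cells were grown in RPMI 1640 with 10% FBS, streptomycin and penicillin at 37 °C, 5% CO2. 2 × 10^6 cells per concentration were treated 24 h, rinsed in cold PBS, and lysed in Tris pH 8.0/deoxycholate/Triton X-100 with protease and phosphatase inhibitors.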
(In general: Immunoblotting shows a protein as a band on a membrane.)
Target sequence in this assay (Q06187 whole entry): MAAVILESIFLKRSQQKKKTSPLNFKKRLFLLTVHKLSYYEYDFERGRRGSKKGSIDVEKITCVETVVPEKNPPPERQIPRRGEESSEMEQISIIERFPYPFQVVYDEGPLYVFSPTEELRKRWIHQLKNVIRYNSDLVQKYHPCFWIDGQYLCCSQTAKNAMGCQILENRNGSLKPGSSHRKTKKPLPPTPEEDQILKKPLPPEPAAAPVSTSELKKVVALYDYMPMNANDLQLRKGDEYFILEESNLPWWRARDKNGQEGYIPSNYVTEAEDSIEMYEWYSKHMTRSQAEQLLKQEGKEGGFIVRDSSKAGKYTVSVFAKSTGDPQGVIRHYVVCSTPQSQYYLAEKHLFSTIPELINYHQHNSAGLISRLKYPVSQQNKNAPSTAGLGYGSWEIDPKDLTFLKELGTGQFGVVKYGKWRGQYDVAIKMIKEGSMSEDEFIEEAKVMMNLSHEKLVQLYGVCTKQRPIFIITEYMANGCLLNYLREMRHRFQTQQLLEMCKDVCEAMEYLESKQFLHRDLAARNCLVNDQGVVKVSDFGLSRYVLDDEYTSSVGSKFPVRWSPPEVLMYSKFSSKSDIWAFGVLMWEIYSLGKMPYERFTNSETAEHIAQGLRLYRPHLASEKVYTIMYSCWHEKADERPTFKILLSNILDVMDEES
Target sequence in this assay (P40337 whole entry): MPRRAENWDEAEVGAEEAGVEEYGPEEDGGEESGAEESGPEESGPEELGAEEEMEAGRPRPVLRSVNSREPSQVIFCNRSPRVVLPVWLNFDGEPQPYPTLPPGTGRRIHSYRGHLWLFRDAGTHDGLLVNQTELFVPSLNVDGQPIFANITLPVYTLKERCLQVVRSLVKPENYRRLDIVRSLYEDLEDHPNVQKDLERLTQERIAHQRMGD

For data set [2], the target named is T2, Protein cereblon/Tyrosine-protein kinase BTK (Homo sapiens, UniProt Q06187+Q96SW2). Kind of data set: Protac activity at CRBN/BTK in human NAMALWA cells assessed as induction of BTK protein degradation incubated for 24 hrs by immunoblotting method. The class given is cell-based. The settings on record: namalva. The method, boiled down:
as §1
Target sequence in this assay (Q06187 whole entry): as the sequence (Q06187 whole entry) above
Target sequence in this assay (Q96SW2 whole entry): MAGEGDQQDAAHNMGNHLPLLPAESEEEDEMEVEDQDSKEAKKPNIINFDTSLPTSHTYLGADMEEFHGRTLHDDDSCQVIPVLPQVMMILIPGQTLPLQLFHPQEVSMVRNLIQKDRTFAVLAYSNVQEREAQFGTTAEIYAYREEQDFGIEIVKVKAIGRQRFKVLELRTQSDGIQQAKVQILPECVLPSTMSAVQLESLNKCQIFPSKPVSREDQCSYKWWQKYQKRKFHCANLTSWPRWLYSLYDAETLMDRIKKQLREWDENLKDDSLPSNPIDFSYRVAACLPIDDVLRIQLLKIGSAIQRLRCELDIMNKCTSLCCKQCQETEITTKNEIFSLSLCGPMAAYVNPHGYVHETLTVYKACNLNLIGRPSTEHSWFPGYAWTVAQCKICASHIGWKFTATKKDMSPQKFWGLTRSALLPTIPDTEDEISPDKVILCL

Data set [3] addresses T2, Protein cereblon/Tyrosine-protein kinase BTK. Kind of data set: Protac activity at CRBN/BTK in human NAMALWA cells assessed as induction of BTK protein degradation incubated for 24 hrs by immunoblotting method relative to control. It counts as cell-based. The conditions noted are these: NAMALVA. Put shortly:
as §1
Target sequence in this assay (Q06187 2-659 limits assumed): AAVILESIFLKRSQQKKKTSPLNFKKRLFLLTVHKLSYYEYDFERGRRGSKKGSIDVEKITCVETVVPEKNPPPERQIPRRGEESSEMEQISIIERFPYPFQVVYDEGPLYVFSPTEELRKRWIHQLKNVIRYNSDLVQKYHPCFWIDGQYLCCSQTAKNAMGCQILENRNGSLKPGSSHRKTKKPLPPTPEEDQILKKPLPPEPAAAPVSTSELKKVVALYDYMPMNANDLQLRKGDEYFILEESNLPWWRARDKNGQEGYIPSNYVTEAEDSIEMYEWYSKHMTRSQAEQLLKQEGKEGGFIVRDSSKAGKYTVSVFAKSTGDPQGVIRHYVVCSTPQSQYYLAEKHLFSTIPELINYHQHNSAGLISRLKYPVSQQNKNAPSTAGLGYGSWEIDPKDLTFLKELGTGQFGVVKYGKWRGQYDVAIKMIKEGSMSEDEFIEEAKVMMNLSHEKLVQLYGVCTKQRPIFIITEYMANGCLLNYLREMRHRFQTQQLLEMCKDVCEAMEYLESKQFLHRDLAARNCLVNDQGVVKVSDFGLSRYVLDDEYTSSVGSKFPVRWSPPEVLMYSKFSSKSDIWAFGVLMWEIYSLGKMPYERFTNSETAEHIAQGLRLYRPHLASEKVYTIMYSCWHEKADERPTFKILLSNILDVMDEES
Target sequence in this assay (Q96SW2 whole entry partner): as the sequence (Q96SW2 whole entry) above

The nature of data set [4]: AUClast in mouse at 1 mg/kg, iv. It counts as ADME, organism-based. Details: dose 1 mg/kg, time 0 - last, route intravenous. The settings on record: in vivo.
The nature of data set [5]: Tmax in mouse at 1 mg/kg, iv. The conditions noted are these: in vivo. The class given is ADME, organism-based.
In data set [6] the target is T1, von Hippel-Lindau disease tumor suppressor/Tyrosine-protein kinase BTK. Briefly: Protac activity at VHL/BTK in human NAMALWA cells assessed as induction of BTK protein degradation incubated for 24 hrs by immunoblotting method relative to control. It counts as cell-based. The settings on record: NAMALVA. The method, boiled down: as §1
Target sequence in this assay (P40337 whole entry partner): as the sequence (P40337 whole entry) above
Target sequence in this assay (Q06187 2-659 limits assumed): as the sequence (Q06187 2-659 limits assumed) above

`Cc1ncsc1-c1ccc(CNC(=O)[C@@H]2C[C@@H](O)CN2C(=O)[C@H](C(C)C)N2Cc3ccccc3C2=O)c(OCCCOCCC(=O)N2CCC(n3nc(-c4ccc(Oc5ccccc5)cc4)c4c(N)ncnc43)CC2)c1`: the DC50 in data set [1] was > 1000 nM.
With `Nc1ncnc2c1c(-c1ccc(Oc3ccccc3)cc1)nn2C1CCN(CCOCCOCCOc2ccc3c(c2)CN(C2CCC(=O)NC2=O)C3=O)CC1` (configuration not stated), in data set [2], the DC50 is 7.9 nM. Besides, in data set [3], the maximal response (Emax) turned out to be 95%. Also, in data set [4], the AUClast turned out to be 405 ng·h/mL. Further, in data set [5], the time of peak concentration (Tmax) is 1.98 min.
For the compound `Cc1ncsc1-c1ccc(CNC(=O)[C@@H]2C[C@@H](O)CN2C(=O)[C@@H](NC(=O)COCCOCCN2CCC(n3nc(-c4ccc(Oc5ccccc5)cc4)c4c(N)ncnc43)CC2)C(C)(C)C)cc1`, the DC50 in data set [1] amounted to 374 nM. In addition, the Emax in data set [6] was 49%.
As for `Nc1ncnc2c1c(-c1ccc(Oc3ccccc3)cc1)nn2C1CCN(CCOCCOCC(=O)Nc2ccc3c(c2)C(=O)N(C2CCC(=O)NC2=O)C3=O)CC1` (configuration not stated), in data set [2], the half-maximal degradation concentration (DC50) was found to be 6.2 nM. Moreover, the Emax in data set [3] amounted to 99%. The compound further registered an AUClast in data set [4] of 10.2 ng·h/mL. The time of peak concentration (Tmax) in data set [5] worked out at 1.98 min.
The corresponding values for `Nc1ncnc2c1c(-c1ccc(Oc3ccccc3)cc1)nn2C1CCN(CCOCCOCCOc2ccc3c(c2)C(=O)N(C2CCC(=O)NC2=O)C3=O)CC1` (configuration not stated) are 8.3 nM, 91%, 166 ng·h/mL and 1.98 min.
As to `Cc1ncsc1-c1ccc(CNC(=O)[C@@H]2C[C@@H](O)CN2C(=O)[C@H](C(C)C)N2Cc3ccccc3C2=O)c(OCCCCOCCCCN2CCC(n3nc(-c4ccc(Oc5ccccc5)cc4)c4c(N)ncnc43)CC2)c1`, the half-maximal degradation concentration (DC50) in data set [1] amounted to 162 nM. Also, in data set [6], the Emax was 50%.

Usually DC50 stands for the midpoint of the concentration-degradation curve. The term Emax denotes the size of the effect at its maximum, as opposed to the concentration needed. The term Tmax denotes the time from dosing to the highest level.
